From ChEMBL document CHEMBL1122955, “Synthesis and dihydropteridine reductase inhibitory effects of potential metabolites of the neurotoxin 1-methyl-4-phenyl-1,2,3,6-tetrahydropyridine” (J Med Chem, 1985)

How the values were obtained:
[1] = target: T1, Dihydropteridine reductase (Homo sapiens, UniProt P09417); experiment: Inhibitory activity against human liver Dihydropteridine reductase (DHPR); conditions: read-out: I50
T1 sequence (P09417 whole entry): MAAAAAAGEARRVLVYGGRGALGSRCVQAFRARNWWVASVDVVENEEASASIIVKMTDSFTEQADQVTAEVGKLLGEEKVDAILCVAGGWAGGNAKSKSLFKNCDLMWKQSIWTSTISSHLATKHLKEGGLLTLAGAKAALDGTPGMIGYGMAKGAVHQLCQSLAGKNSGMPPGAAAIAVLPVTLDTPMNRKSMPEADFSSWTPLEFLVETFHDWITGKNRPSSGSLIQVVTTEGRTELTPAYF
Summary of the method: (§1)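 DHPR from human liver (6 mU, 60 ng protein) or rat striatal synaptosomes (6.5 mU, 75 μg twice-washed P₂ protein), preincubated 10 min at 25 °C with at least six inhibitor concentrations. Residual activity measured with 50 μM qDMPH₂ and 50 μM NADH by decrease in NADH absorbance at 340 nm; I₅₀ = concentration giving 50% inhibition.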

[2] = target: T2, Dihydropteridine reductase (Rattus norvegicus, UniProt P11348); experiment: Inhibitory activity against rat striatal synaptosomes Dihydropteridine reductase (DHPR); assay type: subcellular, Brain; conditions: read-out: I50; summary of the method: as §1
T2 sequence (P11348 whole entry): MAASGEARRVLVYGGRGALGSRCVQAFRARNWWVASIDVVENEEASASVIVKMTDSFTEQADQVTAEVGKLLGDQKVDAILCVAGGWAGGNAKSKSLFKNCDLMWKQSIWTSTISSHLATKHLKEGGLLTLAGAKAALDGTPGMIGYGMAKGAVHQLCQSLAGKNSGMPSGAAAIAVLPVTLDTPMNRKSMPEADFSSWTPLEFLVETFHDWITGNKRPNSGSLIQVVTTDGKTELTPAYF

[3] = target: T1, Dihydropteridine reductase; experiment: Noncompetitive Iinhibitory activity against human liver DHPR enzyme
[4] = target: T2, Dihydropteridine reductase; experiment: Noncompetitive Inhibitory activity against rat striatal synaptosomal DHPR enzyme
[5] = target: T2, Dihydropteridine reductase; experiment: Inhibitory activity against rat striatal synaptosomes […] using 10 uM qBH2 and 50 uM NADH assays; assay type: subcellular, Brain; conditions: read-out: I50
Summary of the method: (§2)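 Human liver or rat striatal synaptosomal DHPR, preincubated 10 min at 25 °C with inhibitor. Activity then assayed using natural substrate (6R)-dihydrobiopterin (qBH₂) at 10 μM with 50 μM NADH, followed as NADH absorbance decrease at 340 nm, to give 50% inhibitory concentrations.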

[6] = target: T1, Dihydropteridine reductase; experiment: Inhibitory activity against human liver Dihydropteridine reductase using 10 uM qBH2 and 50 uM NADH assays; conditions: read-out: I50; summary of the method: as §2
[7] = target: T1, Dihydropteridine reductase; experiment: Inhibitory activity against human liver Dihydropteridine reductase enzyme using 10 uM qBH2 and 50 uM NADH assays; conditions: read-out: I50; summary of the method: as §2

Which IC50 [1] does the source give for Oc1ccc(C2=CCNCC2)cc1O here?
The IC50 was 3.6 µM.

What about the IC50 [2] of the same molecule?
Its IC50 is 1.9 µM.

How did the IC50 [1] turn out when CN1CCC(c2ccccc2)CC1 was run?
The IC50 was 23000 µM.

What about the IC50 [2] of the same molecule?
Its IC50 is 12000 µM.

Which results are given for COc1cc(C2CCN(C(C)=O)CC2)ccc1O?
IC50 [1]: 27 µM; IC50 [2]: 4.4 µM

For c1ccc(-c2ccncc2)cc1, which IC50 [1] is on record?
The IC50 was 2400 µM.

What about the IC50 [2] of the same molecule?
Its IC50 is 1900 µM.

COc1cc(C2CCN(C)CC2)ccc1O was tested. Which IC50 [1] did it give?
The IC50 was 19 µM.

What about the IC50 [2] of the same molecule?
Its IC50 is 20 µM.

Which IC50 [1] does the source give for C1=C(c2ccccc2)CCNC1 here?
Its IC50 is 12000 µM.

What about the IC50 [2] of the same molecule?
The IC50 was 6600 µM.

How did the IC50 [1] turn out when COc1cc(C2=CCNCC2)ccc1O was run?
Its IC50 is 7.2 µM.

For C=CC[n+]1ccc(-c2ccccc2)cc1, which IC50 [1] is on record?
Its IC50 is 9400 µM.

And the IC50 [2]?
Its IC50 is 7400 µM.

COc1cc(C2=CCN(C)CC2)ccc1O was tested. Which IC50 [1] did it give?
The IC50 was 9.3 µM.

What about the IC50 [2] of the same molecule?
The IC50 was 5.8 µM.

What does the source list for CN1CC=C(c2ccc(Cl)cc2)CC1?
IC50 [1]: 2700 µM; IC50 [2]: 6400 µM

Which results are given for Oc1ccc(C2CCNCC2)cc1O?
IC50 [1]: 44 µM; IC50 [2]: 38 µM

With CN1CC=C(c2ccc(O)cc2)CC1 as the molecule, how does the IC50 [1] read?
The IC50 was 3 µM.

What about the Ki [3] of the same molecule?
The Ki was 2.8 µM.

And the IC50 [2]?
Its IC50 is 2.6 µM.

For C[n+]1ccc(-c2ccc(O)c(O)c2)cc1, which IC50 [1] is on record?
The IC50 was 0.63 µM.

And the IC50 [2]?
Its IC50 is 1.6 µM.

And the Ki [4]?
The Ki was 1.9 µM.

For C[n+]1ccc(-c2ccccc2)cc1 [listing 1 of 2 here], which IC50 [1] is on record?
Its IC50 is 5600 µM.

What about the IC50 [2] of the same molecule?
The IC50 was 3400 µM.

C[n+]1ccc(-c2ccccc2)cc1 [listing 2 of 2 here] was tested. Which IC50 [1] did it give?
Its IC50 is 10000 µM.

And the IC50 [2]?
The IC50 was 12000 µM.

With COc1cc(C2=CCN(C(C)=O)CC2)ccc1O as the molecule, how does the IC50 [1] read?
Its IC50 is 5 µM.

What about the IC50 [2] of the same molecule?
The IC50 was 91 µM.

For CC(=O)N1CCC(c2ccc(O)c(O)c2)CC1, which IC50 [1] is on record?
Its IC50 is 5.2 µM.

What about the IC50 [2] of the same molecule?
Its IC50 is 3.1 µM.

With Oc1ccc(C2=CCNCC2)cc1 as the molecule, how does the IC50 [1] read?
The IC50 was 5.9 µM.

What about the IC50 [2] of the same molecule?
The IC50 was 3.4 µM.

CN1CC=C(c2ccc(O)c(O)c2)CC1 was tested. Which IC50 [1] did it give?
The IC50 was 3.4 µM.

And the IC50 [5]?
The IC50 was 1.2 µM.

What about the IC50 [2] of the same molecule?
Its IC50 is 2.5 µM.

What about the Ki [4] of the same molecule?
The Ki was 3.3 µM.

What about the IC50 [6] of the same molecule?
The IC50 was 1.4 µM.

Clc1ccc(C2=CCNCC2)cc1 was tested. Which IC50 [1] did it give?
The IC50 was 3400 µM.

What about the IC50 [2] of the same molecule?
The IC50 was 4000 µM.

For COc1ccc(-c2ccncc2)cc1OC, which IC50 [1] is on record?
Its IC50 is 5300 µM.

And the IC50 [2]?
Its IC50 is 2000 µM.

Which results are given for Oc1ccc(-c2ccncc2)cc1O?
IC50 [1]: 0.38 µM; IC50 [2]: 0.28 µM

How did the IC50 [1] turn out when CN1CC=C(c2ccccc2)CC1 was run?
The IC50 was 3000 µM.

What about the IC50 [5] of the same molecule?
Its IC50 is 8400 µM.

And the IC50 [7]?
Its IC50 is 7200 µM.

And the IC50 [2]?
Its IC50 is 4600 µM.

How did the IC50 [1] turn out when COc1ccc(C2=CCN(C(C)=O)CC2)cc1OC was run?
The IC50 was 1100 µM.

And the IC50 [2]?
Its IC50 is 2300 µM.

Which results are given for CC(=O)N1CC=C(c2ccc(O)c(O)c2)CC1?
IC50 [1]: 0.28 µM; IC50 [2]: 0.25 µM

Which results are given for CN1CCC(c2ccc(O)c(O)c2)CC1?
IC50 [1]: 42 µM; IC50 [2]: 60 µM; Ki [4]: 74 µM
